Source: PubChem
Only some compounds are listed: those with a hit (about 2.1% of all), similar ones and a draw of the others.
KLK7 zymogen act = proKLK7 zymogen activators, primary screen, biochemical, fluorescence intensity; activation, % at 7 µM; actives 0.9% (n = 370,000); AID 652039, 2013; purified proKLK7, EDANS-DABCYL substrate fluorescence; 100% is mature enzyme control, 0% vehicle; Kallikrein-7 (Homo sapiens), P49862;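 active = activation above the mean of all tested compounds plus 3 SD, computed per campaign excluding outliers beyond control limits, cut at about 13% in these data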
Target sequence (P49862 whole entry, looked up): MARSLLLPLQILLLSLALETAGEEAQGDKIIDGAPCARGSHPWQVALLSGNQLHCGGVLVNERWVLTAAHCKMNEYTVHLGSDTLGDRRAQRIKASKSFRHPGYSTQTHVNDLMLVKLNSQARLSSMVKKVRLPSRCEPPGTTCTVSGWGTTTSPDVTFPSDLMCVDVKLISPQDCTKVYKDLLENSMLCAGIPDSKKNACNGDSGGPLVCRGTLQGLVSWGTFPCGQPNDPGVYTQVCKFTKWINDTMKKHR
MEX-5 binding = MEX-5 zinc finger RNA-binding disruptors – biochemical, C. elegans, fluorescence polarization, MLPCN library, primary screen. Zinc finger protein mex-5 (Caenorhabditis elegans), Q9XUB2. MEX-5/FITC-TCR2 RNA binding; hits give low values. activity score (negative = inhibition of binding), % at 10 µM. actives 0.38% (n = 300,000). AID 1832, 2009;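 active = inhibition past about -25% in most replicates, and total fluorescence under double the plate's negative control median, limit read from the data; inconclusive = replicates evenly split on the limit, or fluorescence at least double controls; inactive = too little inhibition in most replicates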;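 note: 0% = DMSO and -100% = 5 µM competing unlabeled TCR2 RNA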
Target sequence (Q9XUB2 whole entry, looked up): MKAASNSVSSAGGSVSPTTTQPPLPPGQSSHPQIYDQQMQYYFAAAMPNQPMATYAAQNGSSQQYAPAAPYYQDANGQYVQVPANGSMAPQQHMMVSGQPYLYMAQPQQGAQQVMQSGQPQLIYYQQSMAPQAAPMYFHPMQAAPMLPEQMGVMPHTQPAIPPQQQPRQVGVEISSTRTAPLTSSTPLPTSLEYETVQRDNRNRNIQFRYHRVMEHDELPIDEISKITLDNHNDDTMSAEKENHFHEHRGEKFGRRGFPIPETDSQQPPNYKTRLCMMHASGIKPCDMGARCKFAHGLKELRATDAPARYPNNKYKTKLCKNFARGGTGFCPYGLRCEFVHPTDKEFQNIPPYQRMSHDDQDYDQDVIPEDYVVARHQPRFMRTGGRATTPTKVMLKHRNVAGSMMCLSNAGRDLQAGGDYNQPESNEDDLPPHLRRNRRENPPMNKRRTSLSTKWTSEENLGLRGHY
Runt-CBFb FRET = inhibitors of RUNX1 Runt–CBFb binding, primary screen, biochemical, FRET, Cerulean-Runt, Venus-CBFb, uHTS; Cerulean-Runt/Venus-CBFb FRET ratio 530/480, 1 h; inhibition, % at 20 µM; actives 0.46% (n = 220,000); AID 1496, 2009;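 active = inhibition over about 50% at 20 µM in the single-dose screen, limit read from the data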;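 note: 0% = DMSO wells and 100% = excess unlabeled CBFb competitor control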
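test system = Cerulean-tagged RUNX1 Runt domain (FRET donor) fusion protein | reagent = Venus-CBFb binding partner, 100 nM | incubation = protein complex preformed 1 h, compound exposure 1 h, room temperature, dark | detection = FRET fluorescence | read-out basis = loss of energy transfer signal | controls = 5 µM unlabeled CBFb as full-inhibition high control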
Runt-SMMHC FRET = inhibitors of RUNX1 Runt–CBFb-SMMHC binding, primary screen, biochemical, FRET, Cerulean-Runt, Venus-CBFb-SMMHC, uHTS; inhibition, % at 20 µM; Cerulean-Runt/Venus-CBFb-SMMHC FRET ratio 530/480, 1 h; Runt-related transcription factor 1 (Homo sapiens) + Core-binding factor subunit beta …; actives 0.74% (n = 220,000); AID 1434, 2008;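 active = mean inhibition across duplicate retests at 20 µM reaching about 50%, limit read from the data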;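 note: 0% = DMSO wells and 100% = wells with excess untagged CBFb-SMMHC; inhibitors lower the FRET ratio by blocking Runt binding to CBFb-SMMHC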
RanGTP-Imp inh = inhibitors of RanGTP-importin-beta interaction, primary screen, biochemical, FRET, CFP-Ran, YFP-importin-beta, homogeneous. cell-free CFP-Ran/YFP-importin-beta FRET ratio. inhibition, % (test concentration not listed). actives 1.1% (n = 300,000). AID 2216, 2009;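 active = more than half of the replicate wells show a fall in the fluorescence ratio signal beyond about 16%, limit read from the data, passing the limit was not always enough; inconclusive = exactly half of the replicate wells pass the set limit; inactive = fewer than half of replicates pass the limit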;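 note: 0% = DMSO wells and 100% = Ran loaded with GDP instead of GTP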
proKLK7 act conf = proKLK7 zymogen activators, confirmation, biochemical, fluorescence intensity, triplicate; shares compounds with KLK7 zymogen act; purified proKLK7, EDANS-DABCYL substrate fluorescence; scaled: vehicle 0, mature enzyme 100; activation, % at 7 µM; actives 68% (n = 3,200); AID 686949, 2013;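 active = activation, as change over the incubation, above the mean of all tested compounds plus 3 SD, cut at about 13% in these data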
EDANS interfere = EDANS-DABCYL substrate optical interference, artefact control for kallikrein-7 zymogen activator project, biochemical, fluorescence intensity, high throughput; shares compounds with KLK7 zymogen act; no enzyme, 4 h; solvent 0%, active enzyme control 100%; activation, % at 7 µM; actives 80% (n = 3,200); AID 686952, 2013;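 active = activation above the all-compound mean plus 3 SD, ignoring values outside control-based bounds, cut at about 4.8% in these data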;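 note: value is the 4 h activation minus the activation read at time zero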
EDANS interf = counter-screen for kallikrein-7 activators: EDANS-DABCYL interference, dose response. EC50, µM. AID 720493. actives 20% (n = 250). EDANS-DABCYL peptide fluorescence interference, no enzyme. shares compounds with KLK7 zymogen act;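 active = compounds that raise the fluorescence signal in this interference counterscreen, with EC50 at or below 10 µM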;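 note: intact quenched peptide substrate alone read at 355 nm excitation and 520 nm emission; signal is fluorescence gain from T0 to T4 after four hours at room temperature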
* marks the source's active call; other numbers are inactive results; i = inactive; u = inconclusive; x = not tested or not shown.

SMILES | KLK7 zymogen act | MEX-5 binding | Runt-CBFb FRET | Runt-SMMHC FRET | RanGTP-Imp inh | proKLK7 act conf | EDANS interfere | others
C=CCn1c(SCC(=O)Nc2ccc(-c3nc4ccc(C)cc4s3)cc2)nnc1-c1ccccc1 | 26* | -2 | 4 | 2 | 4 | 67* | 67*
Cc1cc(C)c2c(n1)nn1c(NCCN3CCOCC3)cc(C)nc21 | 33* | -3 | 7 | 38 | 35* | 40* | 32* | EDANS interf=>69
COc1ccc(N=Nc2[nH]c3ccc(C)cc3c2O)cc1 | 0 | 2 | -4 | -1 | 0 | x | x
O=C1c2ccccc2NC(c2ccccc2)N1Cc1ccco1 (centres undefined) | 17* | 0 | 2 | 6 | 0 | 17* | 7.5* | EDANS interf=>70
COC(=O)CSc1nc2nc(-c3cccs3)cc(C(F)(F)F)c2c(=O)[nH]1 | 1 | 5 | x | x | 4 | x | x
COc1ccc(NC(=O)COC(=O)C2CC2)c(OC)c1 | 1 | x | x | x | x | x | x
Nc1ccc(Cl)cc1C(=O)OCC(=O)NC1CCS(=O)(=O)C1 (centres undefined) | 14* | 2 | -1 | -4 | 4 | 23* | 19* | EDANS interf=i
CCCCNc1ccc2c(c1)OC[C@@H](CC(C)C)NS2(=O)=O | 0 | x | x | x | x | x | x
Nc1nc2cc(Cl)c(Br)cc2o1 | 0 | x | x | x | x | x | x
C=CCN1C(=O)[C@@H](CC(=O)NCCCCc2ccccc2)[C@]2(C(=O)OC)CCCCC=C12 | 0 | x | x | x | x | x | x
CCN(C(=O)COC(=O)c1cc2c(s1)CCCC2)c1c(N)n(Cc2ccccc2)c(=O)[nH]c1=O | 0 | x | x | x | x | x | x
N#CCC[C@@H]1CC[C@]2(CCCN(C(=O)c3cccnc3)C2)O1 | 0 | x | x | x | x | x | x
Cc1c(Cl)cccc1N1C(=O)CC(N(O)c2ccccc2)C1=O (centres undefined) | 759* | -1 | 2 | -2 | -4 | 676* | 671*
CN1CCSc2ccc(C(=O)NCc3ccccc3)cc21 | 43* | -4 | x | x | 0 | 6 | 24*
CC(C)N(C(=O)[C@H]1C[C@H](CC(=O)NC(C)(C)C)C(=O)N2CCc3c([nH]c4cc(CCC(=O)N(C)C)ccc34)[C@]12C)C(C)C | 2 | x | x | x | x | x | x
CCn1cc(C2C(C(=O)Nc3cc(C)ccn3)=C(C)NC3=C2C(=O)CC(C)(C)C3)c(C)n1 (centres undefined) | 20* | 1 | 28 | 69* | 3 | 8 | 15*
O=C(O)c1ccc(-n2nc(C(F)(F)F)cc2-c2cccs2)cc1 | 1 | 0 | x | x | 2 | x | x
CCOc1cc(/C=N/NC(=O)C(=O)N/N=C/c2ccc(O)c(OCC)c2)ccc1O | 16* | -3 | x | x | 4 | -21 | -8
CCCn1c(/C=C/c2ccccc2)nc2ccccc21 | 0 | -3 | -4 | -7 | 3 | x | x
N#Cc1c(N)n(-c2ccc(C(=O)O)cc2)c2nc3ccccc3nc12 | 69* | 3 | 92* | 82* | 50* | 79* | 79*
N#Cc1c(N(CCO)CCO)nc(N)c2c(N)nc3c(c12)CC(=O)N3CC1CCCO1 (centres undefined) | 30* | 0 | 7 | -4 | u | 43* | 49*
CC(=O)NN1C(=O)c2ccccc2NC1c1ccccc1F (centres undefined) | 29* | 1 | x | x | 2 | 19* | 18*
CCCCN(C(C)=O)C1CC(=O)N(c2ccc(OCCC)cc2)C1=O (centres undefined) | 0 | -2 | 1 | -2 | 1 | x | x
CCC(CC)COC(=O)C1=C(C)NC(=O)NC1c1cc(OC)ccc1OC (centres undefined) | 52* | 0 | x | x | 4 | 1 | 2
c1ccc(CNc2nc(Oc3ccncc3)c3sccc3n2)cc1 | 15* | x | x | x | x | 10 | 4.9*
SMILES | KLK7 zymogen act | MEX-5 binding | Runt-CBFb FRET | Runt-SMMHC FRET | RanGTP-Imp inh | proKLK7 act conf | EDANS interfere | others
Cc1c2ccccc2nc2ccccc12 | 5 | 0 | x | x | 4 | x | x
COc1cc(/C=N/NC(=O)c2c(C)nc3ccc(Cl)cn23)cc(OC)c1OC | 36* | -3 | x | x | -3 | 19* | 14* | EDANS interf=i
O=C(N/N=C/c1c(O)n(-c2ccccc2Cl)c(=O)c2ccccc12)C1COc2ccccc2O1 (centres undefined) | x | 12 | 21 | 62 | -2 | x | x
O=C(Nc1cccnc1)c1coc(=O)c2ccccc12 | 460* | -2 | 4 | 4 | -6 | 355* | 343*
COc1ccc2cc(C(=O)C3CCCN(Cc4ccccn4)C3)ccc2c1 (centres undefined) | 39* | 1 | -1 | 0 | 3 | -6 | 1
O=C(Cc1ccccc1)NCC(=O)OCC(=O)c1cccc([N+](=O)[O-])c1 | 0 | 0 | 2 | 4 | 0 | x | x
Cc1cc(C(=O)OCC(=O)NC2CCS(=O)(=O)C2)c2ccccc2n1 (centres undefined) | -1 | 1 | 1 | 3 | -3 | x | x
COc1cccc(-c2oc3c(c2C(=O)OCCN(C)C)C(O)CCC3)c1 (centres undefined) | 0 | x | x | x | x | x | x
CCOC(=O)C(=O)NC1CC=CCC1c1ccc2c(c1)OCO2 (centres undefined) | 0 | x | x | x | x | x | x
CCCc1cc(NCCOCCO)n2c(nc3ccccc32)c1C#N | 45* | x | x | x | x | 42* | 27* | EDANS interf=>70
COc1cc2c(cc1OC)CN(CCC(C)c1ccc(Cl)cc1)CC2 (centres undefined) | 21* | -1 | x | x | 7 | 148* | 145*
O=C(CSc1nc2nc(-c3cccs3)cc(C(F)(F)F)c2c(=O)[nH]1)C(F)(F)F | 67* | -2 | x | x | u | 278* | 260*
C[C@]12c3[nH]c4ccccc4c3CCN1C(=O)C(CC(=O)NCCN1CCOCC1)C[C@@H]2C(=O)N1CCOCC1 (some centres undefined) | 0 | x | x | x | x | x | x
Cc1cc(C)c2cc3c(N)c(C(=O)N4CCOCC4)sc3nc2c1 | 19* | 0 | 1 | 10 | 3 | -9 | -8
